Measurements from PMC5292677 (Leukemia, 2016).

System: patients with myelofibrosis
Experiment: Phase I safety: drug-related adverse events, DLTs, tolerability
Type: in vivo, human
Procedure, shortened: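 Design was 3+3 dose escalation of oral test compound QD (75–400 mg) or BID (100–400 mg) in 28-day cycles. AEs were graded by CTCAE v4.0 with causality, alongside labs, ECGs, vital signs and physical exams. A DLT was grade 4 cytopenia, other grade 3/4 hematologic toxicity, or grade 3/4 non-hematologic toxicity, excluding manageable GI events. The population was all patients dosed ≥1 time.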

C[C@H](Nc1cc(-c2cnn(C)c2)cc(Nc2cnccn2)n1)c1ccc(F)cc1 [NS-018]
Drug-related anemia, all grades (75 mg QD (n=3)): 0 n (%) | Drug-related diarrhea, all grade (75 mg QD (n=3)): 0 n (%) | Drug-related dizziness, all grade (75 mg QD (n=3)): 0 n (%) | Drug-related esophageal reflux, all grade (75 mg QD (n=3)): 0 n (%) | Drug-related headache, all grade (75 mg QD (n=3)): 0 n (%) | Drug-related nausea, all grade (75 mg QD (n=3)): 0 n (%) | Drug-related paresthesia, all grade (75 mg QD (n=3)): 0 n (%) | Drug-related thrombocytopenia, Grade 1/2 (75 mg QD (n=3)): 0 n (%) | Drug-related thrombocytopenia, Grade 3 (75 mg QD (n=3)): 0 n (%) | Drug-related thrombocytopenia, Grade 4 (75 mg QD (n=3)): 1 (33) n (%) | Drug-related thrombocytopenia, all grades (75 mg QD (n=3)): 1 (33) n (%) | Drug-related vomiting, all grade (75 mg QD (n=3)): 0 n (%) | Drug-related weight increased, all grade (75 mg QD (n=3)): 0 n (%) | Drug-related anemia, all grades (100 mg BID (n=5)): 0 n (%) | Drug-related diarrhea, all grade (100 mg BID (n=5)): 0 n (%) | Drug-related dizziness, all grade (100 mg BID (n=5)): 0 n (%) | Drug-related esophageal reflux, all grade (100 mg BID (n=5)): 0 n (%) | Drug-related headache, all grade (100 mg BID (n=5)): 0 n (%) | Drug-related nausea, all grade (100 mg BID (n=5)): 0 n (%) | Drug-related paresthesia, all grade (100 mg BID (n=5)): 0 n (%) | Drug-related thrombocytopenia, Grade 1/2 (100 mg BID (n=5)): 0 n (%) | Drug-related thrombocytopenia, Grade 3 (100 mg BID (n=5)): 1 (20) n (%) | Drug-related thrombocytopenia, Grade 4 (100 mg BID (n=5)): 0 n (%) | Drug-related thrombocytopenia, all grades (100 mg BID (n=5)): 1 (20) n (%) | Drug-related vomiting, all grade (100 mg BID (n=5)): 0 n (%) | Drug-related weight increased, all grade (100 mg BID (n=5)): 0 n (%) | Drug-related anemia, all grades (125 mg QD (n=4)): 0 n (%) | Drug-related diarrhea, all grade (125 mg QD (n=4)): 0 n (%) | Drug-related dizziness, all grade (125 mg QD (n=4)): 0 n (%) | Drug-related esophageal reflux, all grade (125 mg QD (n=4)): 0 n (%) | Drug-related headache, all grade (125 mg QD (n=4)): 0 n (%) | Drug-related nausea, all grade (125 mg QD (n=4)): 0 n (%) | Drug-related paresthesia, all grade (125 mg QD (n=4)): 0 n (%) | Drug-related thrombocytopenia, all grades (125 mg QD (n=4)): 0 n (%) | Drug-related vomiting, all grade (125 mg QD (n=4)): 0 n (%) | Drug-related weight increased, all grade (125 mg QD (n=4)): 0 n (%) | Drug-related anemia, all grades (200 mg BID (n=12)): 0 n (%) | Drug-related diarrhea, all grade (200 mg BID (n=12)): 2 (17) n (%) | Drug-related diarrhea, grade 3 or 4 (200 mg BID (n=12)): 0 n (%) | Drug-related dizziness, all grade (200 mg BID (n=12)): 1 (8) n (%) | Drug-related dizziness, grade 3 or 4 (200 mg BID (n=12)): 0 n (%) | Drug-related esophageal reflux, all grade (200 mg BID (n=12)): 0 n (%) | Drug-related headache, all grade (200 mg BID (n=12)): 0 n (%) | Drug-related nausea, all grade (200 mg BID (n=12)): 1 (8) n (%) | Drug-related nausea, grade 3 or 4 (200 mg BID (n=12)): 0 n (%) | Drug-related paresthesia, all grade (200 mg BID (n=12)): 0 n (%) | Drug-related thrombocytopenia, Grade 1/2 (200 mg BID (n=12)): 1 (8) n (%) | Drug-related thrombocytopenia, all grades (200 mg BID (n=12)): 1 (8) n (%) | Drug-related vomiting, all grade (200 mg BID (n=12)): 0 n (%) | Drug-related weight increased, all grade (200 mg BID (n=12)): 0 n (%) | Drug-related anemia, Grade 1/2 (200 mg QD (n=9)): 1 (11) n (%) | Drug-related anemia, all grades (200 mg QD (n=9)): 1 (11) n (%) | Drug-related diarrhea, all grade (200 mg QD (n=9)): 2 (22) n (%) | Drug-related diarrhea, grade 3 or 4 (200 mg QD (n=9)): 0 n (%) | Drug-related dizziness, all grade (200 mg QD (n=9)): 0 n (%) | Drug-related esophageal reflux, all grade (200 mg QD (n=9)): 0 n (%) | Drug-related headache, all grade (200 mg QD (n=9)): 0 n (%) | Drug-related nausea, all grade (200 mg QD (n=9)): 1 (11) n (%) | Drug-related nausea, grade 3 or 4 (200 mg QD (n=9)): 0 n (%) | Drug-related paresthesia, all grade (200 mg QD (n=9)): 0 n (%) | Drug-related thrombocytopenia, all grades (200 mg QD (n=9)): 0 n (%) | Drug-related vomiting, all grade (200 mg QD (n=9)): 2 (22) n (%) | Drug-related vomiting, grade 3 or 4 (200 mg QD (n=9)): 0 n (%) | Drug-related weight increased, all grade (200 mg QD (n=9)): 2 (22) n (%) | Drug-related weight increased, grade 3 or 4 (200 mg QD (n=9)): 0 n (%) | Drug-related anemia, Grade 1/2 (250 mg BID (n=8)): 1 (13) n (%) | Drug-related anemia, Grade 3 (250 mg BID (n=8)): 0 n (%) | Drug-related anemia, Grade 4 (250 mg BID (n=8)): 0 n (%) | Drug-related anemia, all grades (250 mg BID (n=8)): 1 (13) n (%) | Drug-related diarrhea, all grade (250 mg BID (n=8)): 0 n (%) | Drug-related dizziness, all grade (250 mg BID (n=8)): 1 (13)/1 (13) n (%) | Drug-related dizziness, grade 3 or 4 (250 mg BID (n=8)): 1 (13)/1 (13) n (%) | Drug-related esophageal reflux, all grade (250 mg BID (n=8)): 1 (13) n (%) | Drug-related esophageal reflux, grade 3 or 4 (250 mg BID (n=8)): 0 n (%) | Drug-related headache, all grade (250 mg BID (n=8)): 0 n (%) | Drug-related nausea, all grade (250 mg BID (n=8)): 2 (25) n (%) | Drug-related nausea, grade 3 or 4 (250 mg BID (n=8)): 1 (13) n (%) | Drug-related paresthesia, all grade (250 mg BID (n=8)): 0 n (%) | Drug-related thrombocytopenia, Grade 1/2 (250 mg BID (n=8)): 2 (25) n (%) | Drug-related thrombocytopenia, Grade 3 (250 mg BID (n=8)): 0 n (%) | Drug-related thrombocytopenia, Grade 4 (250 mg BID (n=8)): 1 (13) n (%) | Drug-related thrombocytopenia, all grades (250 mg BID (n=8)): 3 (38) n (%) | Drug-related vomiting, all grade (250 mg BID (n=8)): 0 n (%) | Drug-related weight increased, all grade (250 mg BID (n=8)): 0 n (%) | DLT: grade 3 QT prolongation (250 mg BID cohort): 1 patient | Patients who discontinued owing to AEs (beyond DLT) (300 mg BID): 3 patients | Rate of discontinuations owing to AEs (300 mg BID): 38% | Drug-related anemia, Grade 1/2 (300 mg BID (n=12)): 1 (8) n (%) | Drug-related anemia, Grade 3 (300 mg BID (n=12)): 2 (17) n (%) | Drug-related anemia, Grade 4 (300 mg BID (n=12)): 0 n (%) | Drug-related anemia, all grades (300 mg BID (n=12)): 3 (25) n (%) | Drug-related diarrhea, all grade (300 mg BID (n=12)): 1 (8) n (%) | Drug-related diarrhea, grade 3 or 4 (300 mg BID (n=12)): 0 n (%) | Drug-related dizziness, all grade (300 mg BID (n=12)): 3 (25) n (%) | Drug-related dizziness, grade 3 or 4 (300 mg BID (n=12)): 0 n (%) | Drug-related esophageal reflux, all grade (300 mg BID (n=12)): 1 (8) n (%) | Drug-related esophageal reflux, grade 3 or 4 (300 mg BID (n=12)): 0 n (%) | Drug-related headache, all grade (300 mg BID (n=12)): 0 n (%) | Drug-related nausea, all grade (300 mg BID (n=12)): 4 (33) n (%) | Drug-related nausea, grade 3 or 4 (300 mg BID (n=12)): 0 n (%) | Drug-related paresthesia, all grade (300 mg BID (n=12)): 2 (17) n (%) | Drug-related paresthesia, grade 3 or 4 (300 mg BID (n=12)): 1 (8) n (%) | Drug-related thrombocytopenia, Grade 1/2 (300 mg BID (n=12)): 3 (25) n (%) | Drug-related thrombocytopenia, Grade 3 (300 mg BID (n=12)): 1 (8) n (%) | Drug-related thrombocytopenia, Grade 4 (300 mg BID (n=12)): 0 n (%) | Drug-related thrombocytopenia, all grades (300 mg BID (n=12)): 4 (33) n (%) | Drug-related vomiting, all grade (300 mg BID (n=12)): 0 n (%) | Drug-related weight increased, all grade (300 mg BID (n=12)): 1 (8) n (%) | Drug-related weight increased, grade 3 or 4 (300 mg BID (n=12)): 0 n (%)
